Reference: article PMC11225362 (iScience, 2024)
“And” between values parts separate entries of the source, which are not always exact repeats. Identical values can stand only once. “Also recorded” adds a separate entry of the source.

What was measured:
[1] = molecular target: T1, purified 20S proteasome (Homo sapiens, UniProt P25787+P60900); experiment: Purified α-synuclein digestion with 20S proteasome; type: biochemical; conditions: 10 nM 20S, 300 nM α-synuclein, 3.5 h, 37°C
How it was run: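 Purified human 20S proteasome (10 nM final) in 50 mM HEPES, 5 mM DTT, pH 7.2 was preincubated 45 min at 37°C with test compound in DMSO or DMSO alone. Purified α-synuclein (300 nM final) was added, and digestion ran 3.5 h at 37°C. GAPDH (0.5 μM) served as loading control. Samples were boiled 15 min in SDS buffer and immunoblotted with anti-α-synuclein (1:1333).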

[2] = test system: A53T α-synuclein in HEK-293T cells; experiment: A53T α-synuclein levels in transfected HEK-293T cells; type: cell-based; conditions: for A53T α-synuclein remaining: vs DMSO; for α-synuclein remaining: 0.75 μM, A53T α-synuclein
[3] = molecular target: human constitutive 20S proteasome (Homo sapiens, UniProt P25787+P60900); experiment: Fluorogenic small peptide assay with purified 20S proteasome; type: biochemical; conditions: for EC200 (concentration at which degradation rate is enhanced 2-fold, 200%): equimolar mixture of Suc-LLVY-AMC, Z-LLE-AMC, Boc-LRR-AMC, mean ± SD, n = 3
How it was run: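 Human constitutive 20S proteasome (0.5 nM) in 38 mM Tris, 100 mM NaCl, pH 7.8 was preincubated 20 min at 37°C with test compound (3.75–30 μM, or 9 points 0.16–30 μM) in DMSO (2% final). Suc-LLVY-, Z-LLE- and Boc-LRR-AMC were added at 6.67 μM final each. AMC release (380/460 nm) was read at 37°C for 1 h. Hydrolysis rate was expressed relative to vehicle, and EC200 was taken as the 2-fold-rate concentration.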

[4] = molecular target: T1, purified 20S proteasome; experiment: Purified p25α digestion with 20S proteasome; type: biochemical; conditions: 10 μM compound; 7.5 nM 20S, 500 nM p25α, 3 h
How it was run: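 20S proteasome (7.5 nM final) in 120 mM NaCl, 50 mM Tris, 0.1% β-mercaptoethanol, pH 7.2 was exposed to 10 μM test compound or DMSO for 30 min at 37°C. Purified p25α was pretreated with 100 μM DTE for 30 min at room temperature, then added at 500 nM final for 3 h. GAPDH (0.5 μM) was the loading control. Samples were boiled in SDS buffer and immunoblotted.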

[5] = test system: p25α in HEK-293T cells; experiment: p25α levels in transfected HEK-293T cells; type: cell-based; conditions: 10 μM, 16 h
How it was run: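 HEK-293T cells were transiently transfected with TPPP/p25α and A53T α-synuclein plasmids, and protein was expressed for 48 h. Cells were then treated 16 h with 10 μM test compound, DMSO, or 30 nM bortezomib as control. p25α was quantified by immunoblot in triplicate.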

[6] = test system: p25α in PC12 cells; experiment: p25α levels in PC12 cells; type: cell-based, rat; conditions: 10 μM
[7] = test system: A53T α-synuclein in HEK-293T cells; experiment: A53T α-synuclein levels in HEK-293T cells pre-treated with Bafilomycin A1; type: cell-based; conditions: 10 μM after 1 h pre-treatment with 500 nM Bafilomycin A1, HEK-293T
How it was run: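 HEK-293T cells transiently expressing A53T α-synuclein (48 h expression) were pretreated with 500 nM bafilomycin A1 and exposed to 10 μM test compound. α-Synuclein levels were then determined by SDS-PAGE immunoblotting with anti-α-synuclein (1:1333).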

[8] = test system: ubiquitin in HEK-293T cells; experiment: Ubiquitin levels in unmodified HEK-293T cells; type: cell-based; conditions: for levels of ubiquitin: 10 μM
How it was run: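 Untransfected HEK-293T cells were treated with 10 μM test compound, DMSO vehicle, or 100 nM bortezomib. Ubiquitin levels were visualized and quantified by immunoblotting relative to vehicle.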

[9] = test system: proteasome activity in PC12 cells; type: cell-based, rat; conditions: 3 μM, 72 h; co-transfected PC12; untreated model 8%
How it was run: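 PC12 cells (RPMI 1640 with 5% FBS and 10% horse serum) were strained and plated at 2,500 cells/well in 384-well plates. Cells were co-transfected with 0.5 μg A53T α-synuclein and 0.1 μg p25α plasmids for 24 h. They were then treated with 3 μM test compound or DMSO (0.03% final) for 72 h. Proteasome Glo reagent was added and luminescence recorded.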

[10] = test system: PC12 cells; type: cell-based, rat; conditions: 3 μM, 72 h; co-transfected PC12; untreated model 25%

## CCOC(=O)[C@]1(c2ccccc2)N=C(c2ccc(OC)cc2)N(Cc2ccccc2)[C@@H]1c1ccc(NCc2ccccc2)cc1 [TCH-165, reference compound]
[1]; 5 μM compound
  α-synuclein remaining: 60%
[1]; 15 μM compound
  α-synuclein remaining: 40%
[2]; 10 μM, 16 h
  A53T α-synuclein remaining: 52% and 40%

## O=C(CCn1c2ccccc2c2ccc(Cl)cc21)N(c1ccc(F)cc1)c1ccc(F)cc1 [Compound 3, 3-(2-chloro-9H-carbazol-9-yl)-N,N-bis(4-fluorophenyl)propanamide]
[3]
  EC200 (concentration at which degradation rate is enhanced 2-fold, 200%): 0.9 µM
[1]; 15 μM compound
  α-synuclein remaining: 33%

## 3-(2,3-dihydro-4H-benzo[b][1,4]oxazin-4-yl)-N,N-bis(4-fluorophenyl)propenamide [Compound 11]
[3]
  EC200 (concentration at which degradation rate is enhanced 2-fold, 200%): 9.0 µM

## O=C(CCn1c2ccccc2c2ccccc21)N(c1ccc(F)cc1)c1ccc(F)cc1 [Compound 1, 3-(9H-carbazol-9-yl)-N,N-bis(4-fluorophenyl)propanamide]
[3]
  EC200 (concentration at which degradation rate is enhanced 2-fold, 200%): 1.6 µM
[1]; 5 μM compound
  α-synuclein remaining: 45%
[1]; 15 μM compound
  α-synuclein remaining: 28%
[4]
  p25α remaining compared to DMSO treated samples: 29%
[2]
  α-synuclein remaining: 55%
[2]; 1 μM, 16 h
  decrease of A53T α-synuclein: 67%
  A53T α-synuclein remaining: 64%
[2]; 15 μM, 16 h
  A53T α-synuclein remaining: 21%
[5]
  reduction of p25α: 45%
[6]
  p25α remaining: 40%
[7]
  A53T α-synuclein remaining: 16%
[8]
  levels of ubiquitin: didn’t impact the levels of ubiquitin significantly
[9]
  proteasome activity remaining: 29%

## O=C(Cn1ccc2ccc(Cl)cc21)N(c1ccc(F)cc1)c1ccc(F)cc1 [Compound 10, 2-(6-chloro-1H-indol-1-yl)-N,N-bis(4-fluorophenyl)acetamide]
[3]
  EC200 (concentration at which degradation rate is enhanced 2-fold, 200%): 1.6 µM

## O=C(Cn1c2ccccc2c2ccncc21)N(c1ccc(F)cc1)c1ccc(F)cc1 [Compound 6, N,N-bis(4-fluorophenyl)-2-(9H-pyrido[3,4-b]indol-9-yl)acetamide]
[3]
  EC200 (concentration at which degradation rate is enhanced 2-fold, 200%): 2.0 µM

## CN(C)CCC(=O)N(c1ccc(F)cc1)c1ccc(F)cc1 [Compound 19, 3-(dimethylamino)-N,N-bis(4-fluorophenyl)propanamide]
[4]
  p25α remaining compared to DMSO treated samples: didn’t show significant impact on the rate of p25α degradation
[5]
  reduction of p25α: didn’t impact the levels of p25α
[8]
  levels of ubiquitin: didn’t impact the levels of ubiquitin significantly

## O=C(CCn1ccc2ccccc21)N(c1ccc(F)cc1)c1ccc(F)cc1 [Compound 7, N,N-bis(4-fluorophenyl)-3-(1H-indol-1-yl)propanamide]
[3]
  EC200 (concentration at which degradation rate is enhanced 2-fold, 200%): 7.5 µM

## O=C(Cn1c(=O)oc2ccccc21)N(c1ccc(F)cc1)c1ccc(F)cc1 [Compound 14, N,N-bis(4-fluorophenyl)-2-(2-oxobenzo[d]oxazol-3(2H)-yl)acetamide]
[3]; fluorogenic peptide assay
  20S proteasome activation (in words): abrogated all 20S proteasome activity
[2]; 15 μM, 16 h
  A53T α-synuclein remaining: no significant effect on degradation; also recorded: no impact on the levels of A53T α-synuclein

## O=C(Cn1ccc2ccccc21)N(c1ccc(F)cc1)c1ccc(F)cc1 [Compound 8, N,N-bis(4-fluorophenyl)-2-(1H-indol-1-yl)acetamide]
[3]
  EC200 (concentration at which degradation rate is enhanced 2-fold, 200%): 7.5 µM

## N,N-bis(4-fluorophenyl)-2-(2-methyl-9H-carbazol-9-yl)acetamide [Compound 4]
[3]
  EC200 (concentration at which degradation rate is enhanced 2-fold, 200%): 1.2 µM
[1]; 5 μM compound
  α-synuclein remaining: 58%
[1]; 15 μM compound
  α-synuclein remaining: 33%
[4]
  p25α remaining compared to DMSO treated samples: 28%
[2]
  α-synuclein remaining: 72%
[2]; 5 μM, 16 h
  A53T α-synuclein remaining: 30%
[2]; 10 μM, 16 h
  A53T α-synuclein remaining: 14%
[2]; 15 μM, 16 h
  A53T α-synuclein remaining: 11%
[5]
  reduction of p25α: non-significant
[6]
  p25α remaining: 67%
[7]
  A53T α-synuclein remaining: 28%
[8]
  levels of ubiquitin: didn’t impact the levels of ubiquitin significantly
[10]
  cell viability: 75%
[9]
  proteasome activity remaining: 34%

## O=C(CN1CCOc2ccccc21)N(c1ccc(F)cc1)c1ccc(F)cc1 [Compound 12, 2-(2,3-dihydro-4H-benzo[b][1,4]oxazin-4-yl)-N,N-bis(4-fluorophenyl)acetamide]
[3]
  EC200 (concentration at which degradation rate is enhanced 2-fold, 200%): 8.0 µM

## O=C(Cn1c2ccccc2c2ccccc21)N(c1ccc(F)cc1)c1ccc(F)cc1 [Compound 2, 2-(9H-carbazol-9-yl)-N,N-bis(4-fluorophenyl)acetamide]
[3]
  EC200 (concentration at which degradation rate is enhanced 2-fold, 200%): 3.8 µM

## O=C(CCn1c2ccccc2c2ccncc21)N(c1ccc(F)cc1)c1ccc(F)cc1 [Compound 5, N,N-bis(4-fluorophenyl)-3-(9H-pyrido[3,4-b]indol-9-yl)propanamide]
[3]
  EC200 (concentration at which degradation rate is enhanced 2-fold, 200%): 3.8 µM

## CC(C)C[C@H](NC(=O)[C@H](Cc1ccccc1)NC(=O)c1cnccn1)B(O)O [BTZ, Bortezomib, reference compound]
[2]; 30 nM, 16 h
  increase of A53T α-synuclein levels: 148% and 135%
[8]; 100 nM
  ubiquitin as compared to the vehicle: 298%

## O=C(CCn1c(=O)oc2ccccc21)N(c1ccc(F)cc1)c1ccc(F)cc1 [Compound 13, N,N-bis(4-fluorophenyl)-3-(2-oxobenzo[d]oxazol-3(2H)-yl)propanamide]
[3]
  EC200 (concentration at which degradation rate is enhanced 2-fold, 200%): 1.3 µM
